Laboratory results taken from ChEMBL document CHEMBL1126041, “Leukotriene B4 receptor antagonists: the LY255283 series of hydroxyacetophenones” (J Med Chem, 1992).

What was measured:
[1] = biological target: Leukotriene B4 receptor 1 (Homo sapiens) (UniProt Q15722); assay: Inhibition of [3H]LTB4 binding to leukotriene B4 receptor from human peripheral neutrophils (PMN), at a concentration of 1 uM
Outline: (§1)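 Neutrophils isolated by Ficoll-Hypaque centrifugation, dextran 70 sedimentation and hypotonic lysis (≥90% neutrophils, ≥90% viable), 2 × 10^7 cells/mL in Hank's balanced salt solution with 0.1% ovalbumin. Compound in DMSO plus 2.65 nM [3H]LTB4 (stock), 10 min at 4 °C. Cells spun through dibutyl/dinonyl phthalate (7:2), pellet counted by scintillation. Triplicate incubations averaged. Reported as % inhibition of specific binding; nonspecific binding taken with >2000-fold excess unlabeled LTB4.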

[2] = biological target: Leukotriene B4 receptor 1 (Homo sapiens) (UniProt Q15722); assay: Inhibition of binding of [3H]LTB4 to the leukotriene B4 receptor of human peripheral neutrophils (PMN) at a concentration of 10 uM.; outline: as §1
[3] = biological target: Leukotriene B4 receptor (Homo sapiens) (UniProt Q9NPC1+Q15722); assay: Inhibition of [3H]LTB4 binding to leukotriene B4 receptor of human peripheral neutrophils (PMN) at a concentration of 0.1 uM.; format: protein assay; outline: as §1
Chain of Leukotriene B4 receptor (Homo sapiens) (Q15722 whole entry, looked up): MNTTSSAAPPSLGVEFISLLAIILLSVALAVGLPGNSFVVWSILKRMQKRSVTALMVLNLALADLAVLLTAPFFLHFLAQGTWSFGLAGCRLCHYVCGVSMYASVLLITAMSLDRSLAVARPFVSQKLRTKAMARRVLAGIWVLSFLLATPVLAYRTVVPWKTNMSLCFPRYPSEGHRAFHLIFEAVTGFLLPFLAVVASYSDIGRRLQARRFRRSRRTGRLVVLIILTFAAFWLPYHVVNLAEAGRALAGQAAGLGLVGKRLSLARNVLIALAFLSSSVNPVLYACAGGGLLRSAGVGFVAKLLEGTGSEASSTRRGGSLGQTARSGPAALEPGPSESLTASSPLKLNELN
Chain of Leukotriene B4 receptor (Homo sapiens) (Q9NPC1 whole entry, looked up): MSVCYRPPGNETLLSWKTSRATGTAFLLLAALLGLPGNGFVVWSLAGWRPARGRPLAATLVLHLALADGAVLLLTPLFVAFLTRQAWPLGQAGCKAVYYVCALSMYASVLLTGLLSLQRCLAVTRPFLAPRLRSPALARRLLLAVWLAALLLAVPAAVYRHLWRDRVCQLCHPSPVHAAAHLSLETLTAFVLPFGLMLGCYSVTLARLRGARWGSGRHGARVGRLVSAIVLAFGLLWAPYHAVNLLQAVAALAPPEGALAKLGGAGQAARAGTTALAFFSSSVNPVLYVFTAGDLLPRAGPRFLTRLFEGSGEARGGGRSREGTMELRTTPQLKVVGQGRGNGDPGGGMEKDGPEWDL

Chain of Leukotriene B4 receptor 1 (Homo sapiens) (Q15722 whole entry): as the sequence (Q15722 whole entry, looked up) above

| Structure (SMILES) | inhibition [1] [%] | inhibition [2] [%] | inhibition [3] [%] |
| --- | --- | --- | --- |
| CCCCCc1cc(C(C)=O)c(O)cc1OCCCCC#N | 14 | 31 |  |
| CC(=O)c1cc(C)c(OCCCCC#N)cc1O | 35 | 79 |  |
| C=CCc1cc(C(C)=O)c(O)cc1OCCCCO | 9 | 48 |  |
| CCc1cc(C(C)=O)c(O)cc1OCCCCCCSC | 14 | 71 |  |
| C=CCc1cc(C(C)=O)c(O)cc1OCCCCCC(N)=O | 37 | 88 |  |
| C=CCc1cc(C(C)=O)c(O)cc1OCCCCCC(C)(C)O | 60 | 98 |  |
| CCc1cc(C(C)=O)c(O)c(C)c1OCCCCCC(C)(C)c1nnn[nH]1 | 9 | 42 |  |
| CCc1cc(C(C)=O)c(O)cc1OCCCCCC(C)(C)C(=O)O | 73 | 104 | 20 |
| CCc1cc(C(C)=O)c(O)cc1OCCCCCCS(C)(=O)=O | 62 | 99 |  |
| CCc1cc(C(C)=O)c(O)cc1OCCCCCCC(C)(C)C#N | 30 | 65 | 11 |
| C=CCc1cc(C(=O)CC)c(O)cc1OCCCCC#N | 36 | 77 |  |
| CCc1cc(C(C)=O)c(O)cc1OCCCCC(C)(C)C#N | 30 | 79 | 5 |
| C=CCc1cc(C(C)=O)c(O)cc1OCc1ccccc1C#N | 6 | 47 |  |
| CCCCCCc1cc(C(C)=O)c(O)cc1OCCCCC#N | 13 | 51 |  |
| C=CCc1cc(C(C)=O)c(O)cc1OCCCCCC | 9 | 50 |  |
| CCc1cc(C(C)=O)c(O)cc1OCCCCc1nnn[nH]1 | 19 | 49 |  |
| CSCc1cc(C(C)=O)c(O)cc1OCCCCCCC#N | 64 | 97 |  |
| CC(=O)c1cc(C(C)=O)c(OCCCCC#N)cc1O | 0 | 8 |  |
| C=CCc1cc(C(C)=O)c(O)cc1OCc1ccc(CC#N)cc1 | 17 | 30 |  |
| CCCc1cc(C(C)=O)ccc1OCCCCC#N | 19 | 44 |  |
| CCCc1c(OCCCCC#N)ccc(C(C)=O)c1O | 9 | 0 |  |
| C=CCc1cc(C(C)=O)c(O)cc1OCCCCCC(=O)NO | 28 | 85 |  |

| Structure (SMILES) | inhibition [1] [%] | inhibition [2] [%] | inhibition [3] [%] |
| --- | --- | --- | --- |
| CCc1cc(C(C)=O)c(O)cc1OCCCCCC(C)(C)C#N | 53 | 85 | 17 |
| CCC1(c2ccc(N)cc2)CCC(=O)NC1=O (stereo not drawn) | 29 | 82 |  |
| CCCc1cc(C(C)=O)c(O)cc1OCCCCC#N | 37 | 84 |  |
| CCc1cc(C(C)=O)c(O)cc1OCCCCCCC(C)(C)c1nnn[nH]1 | 67 |  | 13 |
| C=CCc1cc(C(C)=O)c(O)cc1OCC#N | 2 | 20 |  |
| CC(=O)c1cc(C=O)c(OCCCCC#N)cc1O | 3 | 6 |  |
| CCCc1cc(C(C)=O)c(O)cc1OCCCCC(=O)O | 0 | 11 |  |
| C=CCc1cc(C(C)=O)c(O)cc1OCCCCCCC#N | 63 | 97 |  |
| C=CCc1cc(C(C)=O)c(O)cc1OCCCCCC(=O)OC | 65 | 106 |  |
| CCc1cc(C(C)=O)c(O)cc1Oc1cccc(C#N)c1 | 8 | 11 |  |
| CCc1cc(C(C)=O)c(O)cc1OCCCCCC(C)(C)c1nnnn1C | 59 | 99 | 14 |
| CCCCc1cc(C(C)=O)c(O)cc1OCCCCC#N | 13 | 41 |  |
| CCCc1cc(C(C)=O)c(Cl)cc1OCCCCC#N | 13 | 35 |  |
| CC(=O)c1cc(CO)c(OCCCCCCC#N)cc1O | 8 | 40 |  |
| CCc1cc(C(C)=O)c(O)cc1OCCCCCCC(=O)N(C)C | 61 | 100 |  |
| CCc1cc(C(C)=O)c(O)cc1OCCCCCC(C)(C)c1nn[nH]n1 | 93 | 102 | 56 |
| C=CCc1cc(C(C)=O)c(O)cc1OCCCCCCCCCCC#N | 14 | 50 |  |
| C=CCc1cc(C(C)=O)c(O)cc1OCCCCCCCCC#N | 50 | 86 |  |
| CCc1cc(C(C)=O)c(O)cc1OCCCC(C)(C)C#N | 46 | 85 | 13 |
| C=CCc1cc(C(=O)c2ccccc2)c(O)cc1OCCCCC#N | 5 | 33 |  |
| C=CCc1cc(C(C)=O)c(O)cc1OCCCCCCCC#N | 52 | 88 |  |
| C=CCc1cc(C(C)=O)c(OC)cc1OCCCCC#N | 8 | 13 |  |

| Structure (SMILES) | inhibition [1] [%] | inhibition [2] [%] | inhibition [3] [%] |
| --- | --- | --- | --- |
| CCc1cc(C(C)=O)c(O)cc1OCCCC(C)(C)C(=O)O | 43 | 89 | 12 |
| CCc1cc(C(C)=O)c(O)cc1OCCCCCCC#N | 73 | 103 |  |
| C=CCc1cc(C(C)=O)c(O)cc1OCCCC#N | 6 | 47 |  |
| C=CCc1ccc(O)cc1OCCCCC#N | 9 | 29 |  |
| CCc1cc(C(C)=O)c(O)cc1OCCCCCCC(=O)NC | 54 | 97 |  |
| CCCc1cc(C(C)=O)c(O)cc1OCCCCCC(=O)O | 24 | 73 |  |
| C=CCc1cc(C(C)=O)c(O)cc1OCCCCC#N | 57 | 92 |  |
| CC(=O)c1ccc(OCCCCC#N)cc1O | 0 | 0 |  |
| COCc1cc(C(C)=O)c(O)cc1OCCCCCCC#N | 7 | 47 |  |
| CCc1cc(C(C)=O)c(O)cc1OCc1ccc(C#N)cc1 | 11 | 7 | 0 |
| CCc1cc(C(C)=O)c(O)cc1OCCCCCCCC(C)(C)c1nnn[nH]1 | 96 |  | 49 |
| CCc1cc(C(C)=O)c(O)cc1OCc1cccc(C#N)c1 | 61 | 58 | 18 |
| C=CCc1cc(C(C)=O)c(O)cc1OCCCCCC#N | 41 | 81 |  |
| CCc1cc(C(C)=O)c(O)cc1OCc1ccc(C(=O)O)cc1 | 0 | 22 |  |
| C#CCCCCOc1cc(O)c(C(C)=O)cc1CC=C | 29 | 74 |  |
| CC(=O)c1cc(C(C)(C)C)c(OCCCCCC(C)(C)C#N)cc1O | 2 | 1 |  |
| C=CCc1cc(C(C)=O)c(O)cc1OCc1cccc(C#N)c1 | 58 | 71 | 25 |
| CCCc1cc(C(C)=O)c(O)cc1OCCCCNC(C)=O | 23 | 71 |  |
| CCc1cc(C(C)=O)c(O)cc1OCCCC(C)(C)C(N)=O | 51 | 92 | 16 |
| C=CCc1cc(C(C)=O)c(O)cc1OCCCCCC(=O)N(C)C | 54 | 92 |  |
| CCc1cc(C(C)=O)c(O)cc1OCCCCC(C)(C)c1nnn[nH]1 | 66 |  | 17 |
| C=CCCCCOc1cc(O)c(C(C)=O)cc1CC=C | 27 | 73 |  |

| Structure (SMILES) | inhibition [1] [%] | inhibition [2] [%] | inhibition [3] [%] |
| --- | --- | --- | --- |
| C=CCc1cc(C(C)=O)c(O)cc1OCCCC | 8 | 32 |  |
| CCc1cc(C(C)=O)c(O)cc1OCCCC(C)(C)c1nnn[nH]1 | 76 | 100 | 28 |
| CCc1cc(C(C)=O)c(O)cc1OCCCCN1CCOCC1 | 9 | 32 |  |
| CCc1cc(C(C)=O)c(O)cc1OCCCCCCCC(C)(C)C#N | 29 | 66 | 6 |
| C=CCc1cc(C(C)=O)c(O)cc1OCCCCC | 23 | 60 |  |
| CCc1cc(C(C)=O)c(O)cc1OCCCCCCC(=O)Nc1nn[nH]n1 | 83 | 101 |  |
| C=CCc1cc(C(C)=O)c(O)cc1OCCCCCCC | 8 | 31 |  |
| CCc1cc(C(C)=O)c(O)cc1OCCCCC#N | 57 | 92 |  |
| CC(=O)c1cc(CC(C)O)c(OCCCCC#N)cc1O (stereo not drawn) | 6 | 10 |  |
| CCCc1cc(C(C)=O)c(O)c(CCC)c1OCCCCC#N | 0 | 0 |  |
| C=CCc1cc(C(C)=O)c(O)cc1OCCCCCC(C)=O | 58 | 98 |  |
| CCc1cc(C(C)=O)c(O)cc1OCCCCCn1cncn1 | 30 | 82 |  |
| C=CCc1cc(C(C)=O)c(O)cc1OCc1cccc(CC#N)c1 | 0 | 16 |  |
| CCc1cc(C(C)=O)c(O)cc1OCCCCCCc1nnn[nH]1 | 60 | 91 |  |
| C=CCc1cc(C(C)=O)c(O)cc1OCc1ccc(C#N)cc1 | 28 | 22 |  |
| CCc1cc(C(C)=O)c(O)cc1OCCCCN(C)C | 3 | 4 |  |
| CCc1cc(C(C)=O)c(O)cc1OCCCCCCC(=O)O | 38 | 87 |  |
| CCc1cc(C(C)=O)c(O)cc1OCCCCCC[S+](C)[O-] (stereo not drawn) | 50 | 92 |  |
| C=CCc1cc(C(=O)CCCCCCCCC)c(O)cc1OCCCCC#N | 7 | 10 |  |
| CCCc1cc(C(C)=O)c(O)cc1OCCCCN | 0 | 6 |  |
| CC(=O)c1cc(CC2CO2)c(OCCCCC#N)cc1O (stereo not drawn) | 24 | 62 |  |
